# Screens as filed in PubChem BioAssay.
# OX1R antag-1 = OX1R (HCRTR1) antagonists, primary screen, fluorescence, CHO/OX1R cells, Fluo-8 calcium, orexin A; Orexin/Hypocretin receptor type 1 (Homo sapiens), O43613; Fluo-8 calcium fluorescence; inhibition, % at 5 µM; hit rate 0.43% among 330,000; AID 434989, 2010;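 active = inhibition above its plate's threshold, mean inhibition of all tested compounds on the plate plus 3 SD, cut at about 37% in these data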
# TAAR1 antagonist = human TAAR1 antagonists, primary screen, Fluo-8 calcium fluorescence, CHO RD-HGA16 cells; AID 624466, 2012; hit rate 1.5% among 360,000; antagonist; inhibition, % at 3 µM; Trace amine-associated receptor 1 (Homo sapiens), Q96RJ0;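 active = inhibition above a per-plate cutoff, the mean inhibition of test compounds on that plate plus 3 SD, cut at about 49% in these data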
# Target sequence (Q96RJ0 whole entry, looked up): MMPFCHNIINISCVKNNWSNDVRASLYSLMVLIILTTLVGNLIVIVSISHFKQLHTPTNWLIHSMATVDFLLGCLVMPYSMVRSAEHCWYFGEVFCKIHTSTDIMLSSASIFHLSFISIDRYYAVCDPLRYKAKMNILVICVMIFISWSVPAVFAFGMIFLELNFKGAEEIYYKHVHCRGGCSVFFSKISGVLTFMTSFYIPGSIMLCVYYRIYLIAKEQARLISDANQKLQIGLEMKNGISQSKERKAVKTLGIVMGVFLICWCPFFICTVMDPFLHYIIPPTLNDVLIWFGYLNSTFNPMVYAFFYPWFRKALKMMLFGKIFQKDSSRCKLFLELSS
#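 Material: RD-HGA16 CHO cells with stable hTAAR1 and Gα16; Dosing: single nominal final test compound concentration of 3 µM; Schedule: seeding 17-24 h prior, 75-min 37 °C, 30-min RT dye loading; Detection: kinetic Fluo-8 calcium fluorescence measurement; Measure: % inhibition from peak post-agonist over basal fluorescence ratio; Benchmarks: vehicle and agonist controls.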
# TAAR1 agonist = human TAAR1 agonists, primary screen, Fluo-8 calcium fluorescence, CHO RD-HGA16 cells; Trace amine-associated receptor 1 (Homo sapiens), Q96RJ0; vehicle wells 0%, saturating PEA agonist 100%; activation, % at 3 µM; hit rate 0.99% among 360,000; AID 624467, 2012;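 active = activation above the mean activation of all test compounds in the run plus 3 SD, cut at about 38% in these data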
#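 Test system: RD-HGA16 (CHO) cells co-expressing Gα16 and hTAAR1 / Benchmarks: DMSO vehicle as 0%, PEA at EC100 as 100% / Repeats: no replicates (n 1) / Measure: % activation from peak over basal fluorescence ratio, DMSO-to-PEA scaled / Timing: 17-24 h plating, Fluo-8 75 min 37 °C, 30 min RT / Technique: kinetic Fluo-8 calcium fluorescence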
# OX1R antag-2 = antagonists of human orexin 1 receptor (OX1R); Orexin/Hypocretin receptor type 1 (Homo sapiens), O43613; OX1R-expressing cells, FRET antagonist read-out; inhibition, % at 6.6 µM; hit rate 1.8% among 330,000; AID 485270, 2010; in the data active = inhibition mostly above about 38%, no sharp cut-off; inactive = mostly below about 40%
# GPR7 antagonist = GPR7 receptor antagonists, primary screen, cell-based, fluorescence, single concentration | inhibition, % at 4.4 µM | hit rate 1.1% among 290,000 | Neuropeptides B/W receptor type 1 (Homo sapiens), P48145 | GPR7-expressing cells, fluorescence antagonist assay; in the data active = inhibition above about 16%, passing the limit was not always enough;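 also: cells stimulated with the agonist NPW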
# Target sequence (P48145 whole entry, looked up): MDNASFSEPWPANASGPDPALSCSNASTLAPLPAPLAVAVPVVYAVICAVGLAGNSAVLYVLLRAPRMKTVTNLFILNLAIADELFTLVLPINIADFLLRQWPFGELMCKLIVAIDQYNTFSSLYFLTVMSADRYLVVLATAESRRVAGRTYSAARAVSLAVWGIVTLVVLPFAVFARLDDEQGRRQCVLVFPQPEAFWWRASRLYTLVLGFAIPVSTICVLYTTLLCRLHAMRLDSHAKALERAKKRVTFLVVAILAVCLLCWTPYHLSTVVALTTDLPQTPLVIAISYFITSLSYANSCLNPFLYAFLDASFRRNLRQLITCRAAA
# CHO parental Ca = ATP-evoked calcium signal inhibitors, parental CHO, primary screen, counter-screen for OX1R antagonist project, cell-based, fluorescence, Fluo-8 calcium dye | parental CHO-K1, ATP-induced calcium, Fluo-8 fluorescence | inhibition, % at 5.6 µM | hit rate 0.63% among 330,000 | AID 463079, 2010;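 active = inhibition above that plate's mean sample inhibition plus 3 SD, cut at about 26% in these data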
#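 Assay system: parental CHO cells; Read-out basis: percent inhibition of ATP-evoked calcium rise, normalized to controls; Benchmarks: ATP and no-ATP DMSO wells; Compound dosing: single nominal dose of 5.6 µM per compound; Signal: Fluo-8 calcium dye fluorescence; Also added: ATP as calcium-mobilizing challenge; Repeats: singlicate.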
# A number is an active result; 0 = inactive; - = not tested or not shown. An excerpt weighted towards active compounds, which were near 4.6% of everything screened.
SMILES,OX1R antag-1,TAAR1 antagonist,TAAR1 agonist,OX1R antag-2,GPR7 antagonist,CHO parental Ca
CC(=O)N1CCC(C(=O)N2c3ccccc3N=C(c3ccc(C(F)(F)F)cc3)C2C(=O)NC(C)C)CC1 (centres undefined),-,0,0,-,-,-
CCC(CO)Oc1cc(NCc2ccc(C(C)(C)C)cc2)c2ncn(C(C)C)c2c1 (centres undefined),0,0,0,0,-,50
Clc1ccc(SCCOCCN2CCc3ccccc3C2)cc1,0,0,38.0,0,0,0
CC(NC(=O)Cc1ccc(F)cc1)c1ccccc1 (centres undefined),0,0,0,0,0,0
NC(N)=N/N=C/c1ccc(Cl)c(Cl)c1,0,0,39,0,0,0
O=C(COc1ccccc1)NNc1c2ccccc2nc2ccccc12,0,0,0,86,0,0
CCOC(=O)C1(C)CCCCCN1C(=O)c1ccccc1F (centres undefined),-,0,0,-,-,-
COc1ccc(S(=O)(=O)NCC2CCCN(C(=O)c3sccc3C)C2)cc1 (centres undefined),0,0,0,0,0,0
Cc1ccc(NC(=O)C(C)c2ccc(-c3ccccc3)c(F)c2)cc1 (centres undefined),0,55,0,0,0,0
Cc1ccc(S(=O)(=O)NCCNc2ccc([N+](=O)[O-])cc2)cc1,0,0,0,0,0,0
O=C(NCCc1ccc(Cl)cc1)C1CCN(C(=O)N2CCOc3ccccc32)CC1,0,50,0,0,0,0
CC1=C/C(=N\OS(=O)(=O)c2ccccc2)C(C(C)C)=CC1=O,51,-,-,0,44,0
O=C(NCc1ccc(F)cc1)C1CCCN1S(=O)(=O)c1cccc2nsnc12 (centres undefined),0,0,0,55,0,0
CSc1ncc(C(=O)Nc2ccc(C(C)=O)cc2)c(C)n1,-,0,0,-,0,-
Cc1coc2c(C)c3oc(=O)c(CCC(=O)N[C@@H](C)C(=O)N[C@@H](Cc4ccccc4)C(=O)O)c(C)c3cc12,0,0,0,45,0,0
CCC(=O)NC(=S)Nc1ccc(NC(=O)c2ccc(Br)o2)cc1,0,0,0,0,18,0
O=C(NCc1cccs1)C1CC(c2ccc(Cl)c(Cl)c2)=NO1 (centres undefined),0,0,0,0,0,0
CC[C@H](C)[C@@H]1NC(=O)c2cc([N+](=O)[O-])cc(I)c2SC[C@@H](C(N)=O)NC(=O)[C@H](CCCCN)NC1=O,0,0,0,60.9,0,0
Cc1ccc(OCCCCN2CCc3ccccc3C2)cc1,0,0,40.5,0,0,0
O=C1NC(=S)NC1=Cc1ccccc1O,-,0,47,-,-,-
CN(CC(=O)Nc1cccc(F)c1)C(=O)c1ccccc1OCC(=O)Nc1cccc(C(F)(F)F)c1,0,82.2,0,0,-,0
COc1ccc(NS(=O)(=O)c2ccc(-c3cnc(C4CC4)o3)cc2)cc1OC,0,0,0,0,0,55.3
CCOC(=O)Cn1c(-c2ccccc2)nc2ccccc2c1=O,0,0,0,75,0,0
CS(=O)(=O)NCCSc1nnnn1-c1ccccc1,0,0,0,0,18,0
COc1ccc(NC(=O)CN(Cc2ccccc2)Cc2ccccc2)cc1S(N)(=O)=O,0,0,0,0,0,0
SMILES,OX1R antag-1,TAAR1 antagonist,TAAR1 agonist,OX1R antag-2,GPR7 antagonist,CHO parental Ca
CN(C)c1ccc(NC(=O)Nc2csc3ccccc23)cc1,0,0,0,57,0,0
CC1CN(C2CCCCC2)C(=S)N(c2ccccc2)C1=O (centres undefined),-,0,0,-,-,-
Cc1ccc(OCCN2C(=O)C(=O)c3cccc(C)c32)cc1,0,0,0,0,0,0
COc1ccc(S(=O)(=O)N2CCCOC2CNC(=O)C(=O)NCCc2ccco2)cc1C (centres undefined),0,0,0,70,0,0
Cc1nc(N)sc1C(=O)N/N=C/c1ccccc1[N+](=O)[O-],0,0,0,0,0,0
CCCCCCCCCc1conc1C(=O)CP(=O)(OC)OC,-,0,0,-,-,-
COc1ccccc1C(=O)Oc1ccc(C(C)(C)C)cc1,0,0,0,0,0,41
CCC[N+](CC#CCO)(CC#Cc1ccccc1)CCC,0,0,0,0,0,0
COC(=O)c1cc(S(=O)(=O)NCC2CCN(Cc3cccc(Cl)c3)CC2)c[nH]1,0,0,0,0,0,0
CCOc1cccc(-c2c(C(=O)N/N=C/c3cccnc3)nnn2-c2nonc2N)c1,0,0,0,0,0,0
N#Cc1c(-c2ccccc2)nc2n1CCS2,0,0,0,0,0,0
O=C(COc1ccccc1/C=C1\SC(=O)NC1=O)Nc1ccccc1,0,0,0,59,0,0
CC(C)CNc1ncnc2[nH]ncc12,-,0,0,-,-,-
O=C(Nc1cc(S(=O)(=O)N2CCOCC2)ccc1N1CCCCC1)c1cc(-c2ccccn2)nc2ccccc12,0,0,0,0,0,0
CN(C)c1nc(N)nc(CSc2ncc(Cl)cc2Cl)n1,0,0,0,37.8,0,0
CCCN1CCN(C(=O)C2CCN(S(=O)(=O)c3ccc4c(c3)NC(=O)C(C)S4)CC2)CC1 (centres undefined),0,0,0,0,0,0
COc1ccccc1N1CCN(C(=O)c2cn(Cc3ccccc3)nc2-c2cccnc2)CC1,0,0,47,0,-,0
CCc1ccc(Nc2nnc(SCC(=O)Nc3sccc3C(N)=O)s2)cc1,0,0,0,0,0,0
O=C(c1ccc(CSc2ccc(Cl)cc2)o1)N1CCOCC1,-,0,0,-,-,-
O=C(O)c1ccc(NC(=O)c2cn(-c3ccccc3)nc2-c2cccc(Cl)c2)cc1,0,52,0,0,0,0
COc1ccccc1NC1=C(Cl)C(=O)N(c2ccccc2)C1=O,0,0,0,0,0,0
CC1=C/C(=N\OS(=O)(=O)c2ccccc2)C(C)=CC1=O,93,-,-,102,73,82
COc1ccc(CCCNC(=O)C2CCC(=O)N(CC3CCCCC3)C2)cc1 (centres undefined),0,0,0,0,0,0
CC(C)Cc1nn2c(=O)cc(CSCC(=O)Nc3ccccc3F)nc2s1,0,0,0,0,0,0
COC(=O)c1sccc1NC(=O)Nc1cccc(C)c1,0,0,0,0,0,0
COC(=O)c1cc(C(=O)OCC(=O)NCc2cccs2)cc([N+](=O)[O-])c1,0,0,0,31,-,0
CCOc1ccc(NC(=O)CCN2C(=O)C3CCCCC3C2=O)cc1OCC (centres undefined),0,0,0,0,-,0
